Experimental data as given in ChEMBL document CHEMBL4689842, “EUbOPEN Chemogenomics Library wave 1” (2021).

System: HEK-293T
Assay: Multiplex assay against HEK293T;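 on Population Tubulin-Different-Phenotype (%): share of the cells with healthy nuclei that show this phenotype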
Format: toxicity, cell-based
Conditions: human
Method in brief: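 Cells were classed with CellPathfinder machine-learning gating, first as Hoechst high-intensity objects or normal cells, then (normal cells) as healthy, pyknosed or fragmented nuclei, and finally (pyknosed cells) as mitotic or apoptotic. Staining of live cells at seeding used Hoechst33342, BioTracker Green Microtubule Cytoskeleton Dye, MitoTracker Red and Annexin V Alexa Fluor 680, with imaging on a CQ1 microscope at 37°C and 5% CO2 after compound addition. Tubulin, mitochondrial-mass and membrane-permeability phenotypes are per cents of healthy-nucleus cells.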

[1] = 12 h, 1 µM, compound concentration 1 uM, replicate 1
[2] = 12 h, 1 µM, compound concentration 1 uM, replicate 2
[3] = 12 h, 10 µM, compound concentration 10 uM, replicate 1
[4] = 12 h, 10 µM, compound concentration 10 uM, replicate 2
[5] = 24 h, 1 µM, compound concentration 1 uM, replicate 1
[6] = 24 h, 1 µM, compound concentration 1 uM, replicate 2
[7] = 24 h, 10 µM, compound concentration 10 uM, replicate 1
[8] = 24 h, 10 µM, compound concentration 10 uM, replicate 2
[9] = 48 h, 1 µM, compound concentration 1 uM, replicate 1
[10] = 48 h, 1 µM, compound concentration 1 uM, replicate 2
[11] = 48 h, 10 µM, compound concentration 10 uM, replicate 1
[12] = 48 h, 10 µM, compound concentration 10 uM, replicate 2

For CNc1oc(-c2cccc3ccccc23)nc1C#N, the “Population Apoptotic (%)” value [1] was 59%, the “Population Fragmented Nuclei (%)” value [1] was 14% and the “Population Healthy Nuclei (%)” value [1] was 60%. For the same molecule, the “Population Hoechst High Intensity Objects (%)” value [1] was 30%, the “Population Membrane Permeable-Phenotype (%)” value [1] was 3% and the “Population Mitochondria Different-Phenotype (%)” value [1] was 62%. The “Population Mitotic Cells (%)” value [1] was 40%, the “Population Normal (%)” value [1] was 69% and the “Population Pyknosed Nuclei (%)” value [1] was 25%. The “Population Tubulin-Different-Phenotype (%)” value [1] was 31%, the “Total Cell Count” value [1] was 276 and the “Population Apoptotic (%)” value [2] was 14%. For the same molecule, the “Population Fragmented Nuclei (%)” value [2] was 8%, the “Population Healthy Nuclei (%)” value [2] was 61% and the “Population Hoechst High Intensity Objects (%)” value [2] was 11%. The “Population Membrane Permeable-Phenotype (%)” value [2] was 8%, the “Population Mitochondria Different-Phenotype (%)” value [2] was 16% and the “Population Mitotic Cells (%)” value [2] was 85%. The “Population Normal (%)” value [2] was 88%, the “Population Pyknosed Nuclei (%)” value [2] was 29% and the “Population Tubulin-Different-Phenotype (%)” value [2] was 12%. For the same molecule, the “Total Cell Count” value [2] was 270, the “Population Apoptotic (%)” value [3] was 41% and the “Population Fragmented Nuclei (%)” value [3] was 83%. The “Population Healthy Nuclei (%)” value [3] was 15%, the “Population Hoechst High Intensity Objects (%)” value [3] was 41% and the “Population Membrane Permeable-Phenotype (%)” value [3] was 0%. The “Population Mitochondria Different-Phenotype (%)” value [3] was 1%, the “Population Mitotic Cells (%)” value [3] was 58% and the “Population Normal (%)” value [3] was 58%. The “Population Pyknosed Nuclei (%)” value [3] was 1%, the “Population Tubulin-Different-Phenotype (%)” value [3] was 0% and the “Total Cell Count” value [3] was 2858. For the same molecule, the “Population Apoptotic (%)” value [4] was 25%, the “Population Fragmented Nuclei (%)” value [4] was 86% and the “Population Healthy Nuclei (%)” value [4] was 12%. The “Population Hoechst High Intensity Objects (%)” value [4] was 47%, the “Population Membrane Permeable-Phenotype (%)” value [4] was 4% and the “Population Mitochondria Different-Phenotype (%)” value [4] was 2%. For the same molecule, the “Population Mitotic Cells (%)” value [4] was 75%, the “Population Normal (%)” value [4] was 52% and the “Population Pyknosed Nuclei (%)” value [4] was 0%. The “Population Tubulin-Different-Phenotype (%)” value [4] was 1%, the “Total Cell Count” value [4] was 2861 and the “Population Apoptotic (%)” value [5] was 38%. For the same molecule, the “Population Fragmented Nuclei (%)” value [5] was 17%, the “Population Healthy Nuclei (%)” value [5] was 64% and the “Population Hoechst High Intensity Objects (%)” value [5] was 29%. For the same molecule, the “Population Membrane Permeable-Phenotype (%)” value [5] was 6%, the “Population Mitochondria Different-Phenotype (%)” value [5] was 41% and the “Population Mitotic Cells (%)” value [5] was 61%. For the same molecule, the “Population Normal (%)” value [5] was 70%, the “Population Pyknosed Nuclei (%)” value [5] was 17% and the “Population Tubulin-Different-Phenotype (%)” value [5] was 25%. For the same molecule, the “Total Cell Count” value [5] was 325, the “Population Apoptotic (%)” value [6] was 32% and the “Population Fragmented Nuclei (%)” value [6] was 6%. The “Population Healthy Nuclei (%)” value [6] was 79%, the “Population Hoechst High Intensity Objects (%)” value [6] was 14% and the “Population Membrane Permeable-Phenotype (%)” value [6] was 15%. The “Population Mitochondria Different-Phenotype (%)” value [6] was 8%, the “Population Mitotic Cells (%)” value [6] was 67% and the “Population Normal (%)” value [6] was 85%. For the same molecule, the “Population Pyknosed Nuclei (%)” value [6] was 13%, the “Population Tubulin-Different-Phenotype (%)” value [6] was 26% and the “Total Cell Count” value [6] was 316. The “Population Apoptotic (%)” value [7] was 15%, the “Population Fragmented Nuclei (%)” value [7] was 83% and the “Population Healthy Nuclei (%)” value [7] was 15%. The “Population Hoechst High Intensity Objects (%)” value [7] was 40%, the “Population Membrane Permeable-Phenotype (%)” value [7] was 0% and the “Population Mitotic Cells (%)” value [7] was 84%. The “Population Normal (%)” value [7] was 59%, the “Population Pyknosed Nuclei (%)” value [7] was 0% and the “Population Tubulin-Different-Phenotype (%)” value [7] was 0%. For the same molecule, the “Total Cell Count” value [7] was 2556, the “Population Apoptotic (%)” value [8] was 13% and the “Population Fragmented Nuclei (%)” value [8] was 88%. The “Population Healthy Nuclei (%)” value [8] was 10%, the “Population Hoechst High Intensity Objects (%)” value [8] was 48% and the “Population Membrane Permeable-Phenotype (%)” value [8] was 4%. For the same molecule, the “Population Mitochondria Different-Phenotype (%)” value [8] was 1%, the “Population Mitotic Cells (%)” value [8] was 86% and the “Population Normal (%)” value [8] was 51%. For the same molecule, the “Population Pyknosed Nuclei (%)” value [8] was 1%, the “Population Tubulin-Different-Phenotype (%)” value [8] was 3% and the “Total Cell Count” value [8] was 2734. For the same molecule, the “Population Apoptotic (%)” value [9] was 39%, the “Population Fragmented Nuclei (%)” value [9] was 14% and the “Population Healthy Nuclei (%)” value [9] was 78%. The “Population Hoechst High Intensity Objects (%)” value [9] was 32%, the “Population Membrane Permeable-Phenotype (%)” value [9] was 2% and the “Population Mitochondria Different-Phenotype (%)” value [9] was 17%. The “Population Mitotic Cells (%)” value [9] was 60%, the “Population Normal (%)” value [9] was 67% and the “Population Pyknosed Nuclei (%)” value [9] was 7%. For the same molecule, the “Population Tubulin-Different-Phenotype (%)” value [9] was 17%, the “Total Cell Count” value [9] was 470 and the “Population Apoptotic (%)” value [10] was 18%. The “Population Fragmented Nuclei (%)” value [10] was 8%, the “Population Healthy Nuclei (%)” value [10] was 84% and the “Population Hoechst High Intensity Objects (%)” value [10] was 14%. For the same molecule, the “Population Membrane Permeable-Phenotype (%)” value [10] was 7%, the “Population Mitochondria Different-Phenotype (%)” value [10] was 3% and the “Population Mitotic Cells (%)” value [10] was 81%. For the same molecule, the “Population Normal (%)” value [10] was 85%, the “Population Pyknosed Nuclei (%)” value [10] was 6% and the “Population Tubulin-Different-Phenotype (%)” value [10] was 14%. For the same molecule, the “Total Cell Count” value [10] was 536, the “Population Apoptotic (%)” value [11] was 15% and the “Population Fragmented Nuclei (%)” value [11] was 82%. For the same molecule, the “Population Healthy Nuclei (%)” value [11] was 16%, the “Population Hoechst High Intensity Objects (%)” value [11] was 43% and the “Population Membrane Permeable-Phenotype (%)” value [11] was 0%. For the same molecule, the “Population Mitochondria Different-Phenotype (%)” value [11] was 0%, the “Population Mitotic Cells (%)” value [11] was 85% and the “Population Normal (%)” value [11] was 56%. The “Population Pyknosed Nuclei (%)” value [11] was 1%, the “Population Tubulin-Different-Phenotype (%)” value [11] was 0% and the “Total Cell Count” value [11] was 2084. The “Population Apoptotic (%)” value [12] was 16%, the “Population Fragmented Nuclei (%)” value [12] was 84% and the “Population Healthy Nuclei (%)” value [12] was 14%. For the same molecule, the “Population Hoechst High Intensity Objects (%)” value [12] was 52%, the “Population Membrane Permeable-Phenotype (%)” value [12] was 1% and the “Population Mitotic Cells (%)” value [12] was 83%. For the same molecule, the “Population Normal (%)” value [12] was 47%, the “Population Tubulin-Different-Phenotype (%)” value [12] was 1% and the “Total Cell Count” value [12] was 2135.
